AF4-AF9 inh – inhibitors of human MLL-AF4/AF9 interaction; AlphaScreen, biotin-AF4 peptide binding to FLAG-AF9; inhibition, % at 10 µM; 350,000 tested, 0.47% active; AID 651704;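 active = every replicate reaching a set inhibition limit, whatever the replicate mean, cut at about 25% in these data; inconclusive = mean inhibition reaches that limit but some replicates miss it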;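 also: 0% = plate neutral control median and 100% = total signal loss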
Target sequence (P42568 whole entry, looked up): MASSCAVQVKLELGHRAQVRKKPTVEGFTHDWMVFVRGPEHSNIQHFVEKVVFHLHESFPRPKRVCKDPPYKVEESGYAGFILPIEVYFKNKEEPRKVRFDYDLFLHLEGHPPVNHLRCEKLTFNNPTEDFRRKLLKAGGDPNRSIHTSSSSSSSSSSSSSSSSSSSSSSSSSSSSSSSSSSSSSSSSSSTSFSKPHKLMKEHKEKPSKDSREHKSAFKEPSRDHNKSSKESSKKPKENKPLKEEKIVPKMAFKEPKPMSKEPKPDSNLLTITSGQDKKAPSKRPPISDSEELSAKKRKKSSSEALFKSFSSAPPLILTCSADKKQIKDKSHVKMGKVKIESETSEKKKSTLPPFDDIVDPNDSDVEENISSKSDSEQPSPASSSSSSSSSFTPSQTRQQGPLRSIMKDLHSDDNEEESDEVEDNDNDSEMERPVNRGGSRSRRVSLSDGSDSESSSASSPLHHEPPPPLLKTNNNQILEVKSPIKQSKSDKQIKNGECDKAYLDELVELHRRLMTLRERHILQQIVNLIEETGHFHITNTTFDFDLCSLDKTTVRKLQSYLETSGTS
PfHsp90 set2 – reduces growth (ATP signal) of yeast expressing P. falciparum Hsp90 | AID 504621 | 310,000 tested, 0.32% active | inhibition, % at 9.4 µM | S. cerevisiae expressing PfHsp90, BacTiter-Glo ATP, 48 h; yeast lacking PDR1 and PDR3 efflux regulators;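 active = every replicate shows inhibition above about 80%, whatever the replicate mean, limit read from the data; inconclusive = mean inhibition reaches the set limit but some replicate falls short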;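 also: 0% = DMSO neutral controls and 100% = 20 µM radicicol positive controls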
DENV2 CPE – inhibitors of DENV2 cytopathic effect; DENV2-infected cells, cytopathic effect rescue, plate reader; CPE inhibition, % at 9.99 µM; 350,000 tested, 1.7% active; AID 651640; in the data active = CPE inhibition above about 20%, passing the limit was not always enough; inconclusive = no clear call, values can overlap the other calls; tested in BHK-21 cells;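 also: 0% = median of neutral control wells and 100% = median of positive control wells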
rRNA inh HTS – selective bacterial rRNA inhibition in E. coli. E. coli WT GFP vs humanized-ribosome RFP mutants, fluorescence, 24 h; stronger effect = lower value; DMSO median 0, no signal -100. GFP signal change (wild-type ribosome), % (concentration not given with the values). 350,000 tested, 1.6% active. AID 720706;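 active = significant combined selectivity score with lowered wild-type GFP, culture density cut under 30%, mutant RFP and density less affected; inactive = any of these conditions unmet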
Cneo AK release – causes C. neoformans cell lysis; adenylate kinase release luminescence, 4 h; normalised: neutral wells 0, clomiphene wells 100; lysis activity, % at 15 µM; 360,000 tested, 0.2% active;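 active = mean lysis activity across replicates of at least 80%, whatever share of replicates individually reach that level; inactive = mean lysis activity below 80%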
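Material: C. neoformans cells; Schedule: 4 h static compound exposure, 37 °C, read 1 h post-reagent; Measured by: adenylate kinase release luminescence; Read-out: signal increase indicating cell lysis; Controls: Clomiphene as positive lysis control.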
S100A4 inh HTS – S100A4-myosin IIA interaction inhibition. inhibition, % at 10.7 µM. P26447. 360,000 tested, 0.14% active. S100A4/TAMRA-MyoIIA peptide fluorescence polarization;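 active = mean inhibition of at least 70% across replicates, with every replicate also reaching that level; inconclusive = mean inhibition reaches 70% but some replicates fall short; inactive = mean inhibition below 70%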
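Material: S100A4 monomer protein / Buffer or medium: 50 mM HEPES pH 7.2, 10 mM CaCl2, 100 mM KCl / Times: 5 min incubation before reading / Benchmarks: neutral control DMSO, positive control TFP / Reagent: labelled myosin peptide probe, 5 nM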
AID977621 – wild-type E. coli growth inhibition versus H69 humanized strain – H69 mutant RFP, wild-type GFP, cherry-pick, dose response. fluorescence, 24 h. shares compounds with rRNA inh HTS. activity change, negative = inhibition at 50 µM. 1,900 tested, under 10 active. AID 977621;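 active = Wild-type ribosome reporter drop at least double the humanized mutant ribosome reporter drop, growth loss under a set limit; inconclusive = no clear call, values can overlap the other calls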;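 also: wild-type GFP and H69 mutant RFP strains grown together 50/50 in each well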
AID977628 – E. coli growth inhibition, wild-type GFP versus h24 humanized RFP strain, dose response, h24 mutant RFP vs wild-type GFP, cherry-pick. shares compounds with rRNA inh HTS. E. coli WT GFP strain growth, fluorescence, 24 h. activity change, negative = inhibition at 50 µM. 1,900 tested, under 10 active. AID 977628;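 active = compound lowering the normal-ribosome reporter at least twice as much as the humanized-ribosome reporter, growth loss under a set limit; inconclusive = no clear call, values can overlap the other calls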;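 also: wild-type GFP and h24 humanized RFP strains co-cultured 1 to 1 per well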
Numbers without * were called inactive; ? = inconclusive; / = no result given. Most compounds without a hit are left out; they make up all but 3.2% or so of the library.

SMILES	AF4-AF9 inh	PfHsp90 set2	DENV2 CPE	rRNA inh HTS	Cneo AK release	S100A4 inh HTS	AID977621	AID977628
Cc1ccc(C(=O)Nc2ccc3ncccc3c2)cc1	3	31	3	-16*	129*	-5	/	-12
CC(C)(C)c1ccc(N2C(=O)CSC2c2cccnc2)cc1 (stereo not drawn)	0	2	0	-19*	-1	7	-10	/
CN(C)c1ccc(-c2nnn(CC(=O)Nc3ccccc3N3CCOCC3)n2)cc1	4	5	5	-16*	1	-1	-8.9	-13
C/C=C/c1ccc2c(c1)[C@@H]1[C@@H](CCN1S(=O)(=O)c1ccccc1OC)[C@H](CO)N2C	/	/	/	-21*	/	/	/	?
CCOc1ccc(S(=O)(=O)N2CC(=O)Nc3ccccc32)cc1C#N	7	-4	-5	-3	-1	-4	/	/
O=C(Nc1ccc(Cl)cc1)N1C[C@@H]2[C@H](c3ccccc31)[C@H](CO)N2C(=O)c1cccnc1	-2	/	7	-35	-13	-3	/	/
COc1ccc(C2CN=NC23CCc2ccccc2C3=O)cc1 (stereo not drawn)	4	-50	-3	-20*	-1	1	1.1	/
OCCCn1c(C2CCCN2c2nc(-c3ccc(F)cc3)cs2)nc2cc(C(F)(F)F)ccc21 (stereo not drawn)	/	/	6	5	-1	0	/	/
CN1CCN(C(=O)C[C@@H]2C[C@@H]3c4cc(NC(=O)C5CCOCC5)ccc4O[C@@H]3[C@H](CO)O2)CC1	1	/	-3	4	-8	1	/	/
Cc1cccc(SCC(=O)Nc2ccccc2[N+](=O)[O-])c1	8	-36	2	-26*	3	0	-4.3	-15
O=C(NCc1ccccc1)c1nc(S(=O)(=O)Cc2ccccc2)ncc1Cl	2	-21	7	-24*	0	-6	-24	-7.2
C[C@H](CO)N1C[C@H](C)[C@H](CN(C)C(=O)NC2CCCCC2)Oc2ccc(NC(=O)NC3CCCCC3)cc2CC1=O	-3	/	-1	0	0	1	/	/
O=c1[nH]nc(SCc2ccccc2)n1C1CC2C=CC1C2 (stereo not drawn)	/	13	0	-35*	/	-4	-23	?
O=S(=O)(c1cnc(Cl)c(Cl)c1)N1CCCc2ccccc21	-2	-6	-4	-25*	/	4	-10	-7.4
O=C1C(Cl)=C(NCCCO)C(=O)c2ccccc21	/	-3	/	/	3	/	/	/
O=C(C[C@H]1CC[C@@H]2[C@H](COC[C@@H](O)CN2S(=O)(=O)c2ccc(Oc3ccccc3)cc2)O1)Nc1ccccc1	6	/	0	-7	0	-9	/	/
COc1cccc(NC(=O)N2CC3(C2)[C@H](c2ccccc2)[C@H](CO)N3C(=O)C2CCC2)c1	-5	/	1	0	/	/	/	/
CCOC(=O)c1sc(NC(=O)CN2CCN(c3ccccc3)CC2)nc1C	6	3	-2	-20*	-1	-9	/	-19
CC(=O)N1CC2(C1)[C@H](c1ccccc1)[C@H](CO)N2Cc1ccccc1	-2	/	-1	3	/	0	/	/
CCC(C(=O)O)N1C(=O)/C(=C/C(C)=C/c2ccccc2)SC1=S (stereo not drawn)	-1	-52	2	-37	/	1	/	/
COc1ccc(C(=O)N/C(=C\c2cn(S(=O)(=O)N(C)C)c3ccccc23)C(=O)NCCCn2ccnc2)cc1	17	0	3	-5	5	-5	/	/
COc1ccc(NC(=O)c2ccc(-c3ccc([N+](=O)[O-])cc3)o2)cc1	-1	-1	1	-26*	2	-9	/	?
O=C(O)C[C@@H]1C[C@@H]2c3cc(NC(=O)CC4CC4)ccc3O[C@@H]2[C@@H](CO)O1	8	/	-3	6	-1	-18	/	/
O=S(=O)(c1ccccc1)N1C[C@H]2[C@@H](c3ccccc31)[C@H](CO)N2Cc1ccc(F)cc1	2	/	-12	-53	4	14	/	/

High-throughput results from PubChem.
